# Reference: ChEMBL document CHEMBL1240443, “A study of cytotoxicity of novel chlorokojic acid derivatives with their antimicrobial and antiviral activities” (Eur J Med Chem, 2010)
# Key:
# Klebsiella pneumoniae [1] = assay: Antimicrobial activity against Klebsiella pneumoniae RSKK 574 by spectrophotometry; type: functional
# Method in brief: (§1)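 Broth microdilution in Mueller–Hinton broth. Two-fold dilutions from 256 to 0.125 µg/mL. Inoculum 10^5 c.f.u./mL, diluted from a McFarland 0.5 culture. Incubated at 35 °C for 24 h and 48 h in a humid chamber, triplicate.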
# Enterococcus faecalis [2] = assay: Antimicrobial activity against Enterococcus faecalis ATCC 29212 by spectrophotometry; type: functional; method in brief: as §1
# Proteus mirabilis [3] = assay: Antimicrobial activity against extended spectrum beta lactamase expressing Proteus mirabilis by spectrophotometry; type: functional; method in brief: as §1
# Acinetobacter baumannii [4] = assay: Antimicrobial activity against Acinetobacter baumannii RSKK 02026 by spectrophotometry; type: functional; method in brief: as §1
# Enterococcus faecalis [5] = assay: Antimicrobial activity against cephalosporin-resistant Enterococcus faecalis by spectrophotometry; type: functional; method in brief: as §1
# Acinetobacter baumannii [6] = assay: Antimicrobial activity against cephalosporin-resistant Acinetobacter baumannii by spectrophotometry; type: functional; method in brief: as §1
# Proteus mirabilis [7] = assay: Antimicrobial activity against Proteus mirabilis ATCC 7002 by spectrophotometry; type: functional; method in brief: as §1
# Staphylococcus aureus = assay: Antimicrobial activity against methicillin-resistant Staphylococcus aureus by spectrophotometry; type: functional; method in brief: as §1
# Bacillus subtilis [8] = assay: Antimicrobial activity against Bacillus subtilis ATCC 6633 by spectrophotometry; type: functional; method in brief: as §1
# [9] = Cytotoxicity against MDBK cells after 48 hrs; type: cell-based, Bos taurus; conditions: cattle
# Klebsiella pneumoniae [10] = assay: Antimicrobial activity against extended spectrum beta lactamase expressing Klebsiella pneumoniae by spectrophotometry; type: functional; method in brief: as §1
# Pseudomonas aeruginosa [11] = assay: microbe, parasite or virus in culture; conditions: ATCC 10145
# Human respirovirus 3 = assay: Antiviral activity against parainfluenza-3 virus infected in Vero cells assessed as reduction of virus-induced cytopathic effect; type: functional
# Method in brief: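 Vero cells grown in EMEM with 10% fetal calf serum. Two-fold dilutions from 51.2 to 0.012 µg/mL, with PI-3 added at its TCID50-based titre, held 2 h at 37 °C in 5% CO2. CPE scored by microscope against untreated controls, giving the CPE-inhibitory concentration range.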
# Escherichia coli [12] = assay: Antimicrobial activity against extended spectrum beta lactamase expressing Escherichia coli by spectrophotometry; type: functional; method in brief: as §1
# [13] = Cytotoxicity against african green monkey Vero cells after 48 hrs; type: cell-based; conditions: chlorocebus sabaeus
# Method in brief: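 Confluent cell monolayers exposed to two-fold (Log2) dilutions of each sample (51.2–0.012 µg/mL) in EMEM, 5% CO2, 37 °C, 48 h. Scored by light microscopy against untreated cultures; rows damaging all cells counted toxic. Maximum non-toxic concentration (MNTC, µg/mL) taken as highest concentration leaving cells unaffected. Vero grown in EMEM/10% fetal calf serum with streptomycin/penicillin.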
# Candida albicans = assay: Antifungal activity against Candida albicans ATCC 10231 by spectrophotometry; type: functional
# Method in brief: (§2)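 Yeast broth microdilution in RPMI-1640 with L-glutamine, buffered to pH 7 with MOPS. Inoculum 10^5 c.f.u./mL, prepared by the spectrophotometric method. Two-fold dilutions from 256 to 0.125 µg/mL. Incubated at 35 °C for 24 h and 48 h in a humid chamber, triplicate.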
# Bacillus subtilis [14] = assay: Antimicrobial activity against ceftriaxone-resistant Bacillus subtilis by spectrophotometry; type: functional; method in brief: as §1
# Candida parapsilosis = assay: Antifungal activity against Candida parapsilosis ATCC 22019 by spectrophotometry; type: functional; conditions: Lodderomyces parapsilosis; method in brief: as §2
# Pseudomonas aeruginosa [15] = assay: Antimicrobial activity against trimethoprim-sulfamethoxazole and tazobactum-induced Pseudomonas aeruginosa by spectrophotometry; type: functional; method in brief: as §1
# Escherichia coli [16] = assay: Antimicrobial activity against Escherichia coli ATCC 35218 by spectrophotometry; type: functional; method in brief: as §1
SMILES,MIC (Klebsiella pneumoniae [1]) [µg/mL],MIC (Enterococcus faecalis [2]) [µg/mL],MIC (Proteus mirabilis [3]) [µg/mL],MIC (Acinetobacter baumannii [4]) [µg/mL],MIC (Enterococcus faecalis [5]) [µg/mL],MIC (Acinetobacter baumannii [6]) [µg/mL],MIC (Proteus mirabilis [7]) [µg/mL],MIC (Staphylococcus aureus) [µg/mL],MIC (Bacillus subtilis [8]) [µg/mL],MNTC at 48 h [9] [µg/mL],MIC (Klebsiella pneumoniae [10]) [µg/mL],MIC (Pseudomonas aeruginosa [11]) [µg/mL],CPE-inhibitory concentration (Human respirovirus 3) [µg/mL],MIC (Escherichia coli [12]) [µg/mL],MNTC at 48 h [13] [µg/mL],MIC (Candida albicans) [µg/mL],MIC (Bacillus subtilis [14]) [µg/mL],MIC (Candida parapsilosis) [µg/mL],MIC (Pseudomonas aeruginosa [15]) [µg/mL],MIC (Escherichia coli [16]) [µg/mL]
CC1COc2c(N3CCN(C)CC3)c(F)cc3c(=O)c(C(=O)O)cn1c23 (centres undefined) [OFLOXACIN],< 0.12,1,1,0.12,32,64,< 0.12,64,,,,,,,,,,,,
O=c1cc(CCl)oc(CN2CCC(O)(c3ccc(Br)cc3)CC2)c1O,4,16,64,4,32,16,8,64,1,0.4,64,2,0.05,64,0.8,4,2,8,16,4
O=c1cc(CCl)oc(CN2CCN(Cc3ccc(F)cc3)CC2)c1O,16,16,64,32,32,64,16,64,32,1.6,64,16,0.05,64,0.4,16,64,16,64,16
CCOC(=O)C1=C[C@@H](OC(CC)CC)[C@H](NC(C)=O)[C@@H](N)C1 [OSELTAMIVIR],,,,,,,,,,,,,0.012,,1.6,,,,,
CC(=O)N1CCN(c2ccc(OCC3COC(Cn4ccnc4)(c4ccc(Cl)cc4Cl)O3)cc2)CC1 (centres undefined) [KETOCONAZOLE],,,,,,,,,,,,,,,,1,,1,,
O=c1cc(CCl)oc(CN2CCC(O)(c3ccc(Cl)c(C(F)(F)F)c3)CC2)c1O,4,16,64,4,32,16,8,64,1,0.8,64,2,0.05,64,0.4,4,2,8,16,4
Nc1nc2c(ncn2COCCO)c(=O)[nH]1 [ACYCLOVIR],,,,,,,,,,1.6,,,0.012,,,,,,,
